pIC50: −log10 of the molar value. Where a name gives a salt, the structure may show the parent alone. The source made the active and inactive calls. No cut-off for these calls is given here.
What was measured:
[1] = Antiproliferative activity against human BT474 cells after 72 hrs by CCK8 assay; type: functional, cell-based; details: BT-474, 72 h
Method in brief: (§1)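 Cells grown in RPMI 1640 with 10% FBS and 1% penicillin, 37 °C, 5% CO2. Seeded at 10^4 cells/well, 24 h at 37 °C, then compound for 72 h. CCK-8 (mitochondrial dehydrogenase) added, 4 h at 37 °C, absorbance read at 450 nm; IC50 derived. Compound stocks 20 mM in DMSO.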

[2] = Antiproliferative activity against human HCT15 cells after 72 hrs by CCK8 assay; type: functional, cell-based; details: HCT-15, 72 h; method in brief: as §1
[3] = biological target: DNA topoisomerase 2-alpha (Homo sapiens) (UniProt P11388); assay: Inhibition of human recombinant topoisomerase 2alpha using supercoiled pUC18 as substrate assessed as hydrolysis of ATP preincubated for 30 mins followed by ATP addition measured after 30 mins by malachite green phosphate based ELISA microplate reader analysis
DNA topoisomerase 2-alpha (Homo sapiens), sequence (P11388 whole entry): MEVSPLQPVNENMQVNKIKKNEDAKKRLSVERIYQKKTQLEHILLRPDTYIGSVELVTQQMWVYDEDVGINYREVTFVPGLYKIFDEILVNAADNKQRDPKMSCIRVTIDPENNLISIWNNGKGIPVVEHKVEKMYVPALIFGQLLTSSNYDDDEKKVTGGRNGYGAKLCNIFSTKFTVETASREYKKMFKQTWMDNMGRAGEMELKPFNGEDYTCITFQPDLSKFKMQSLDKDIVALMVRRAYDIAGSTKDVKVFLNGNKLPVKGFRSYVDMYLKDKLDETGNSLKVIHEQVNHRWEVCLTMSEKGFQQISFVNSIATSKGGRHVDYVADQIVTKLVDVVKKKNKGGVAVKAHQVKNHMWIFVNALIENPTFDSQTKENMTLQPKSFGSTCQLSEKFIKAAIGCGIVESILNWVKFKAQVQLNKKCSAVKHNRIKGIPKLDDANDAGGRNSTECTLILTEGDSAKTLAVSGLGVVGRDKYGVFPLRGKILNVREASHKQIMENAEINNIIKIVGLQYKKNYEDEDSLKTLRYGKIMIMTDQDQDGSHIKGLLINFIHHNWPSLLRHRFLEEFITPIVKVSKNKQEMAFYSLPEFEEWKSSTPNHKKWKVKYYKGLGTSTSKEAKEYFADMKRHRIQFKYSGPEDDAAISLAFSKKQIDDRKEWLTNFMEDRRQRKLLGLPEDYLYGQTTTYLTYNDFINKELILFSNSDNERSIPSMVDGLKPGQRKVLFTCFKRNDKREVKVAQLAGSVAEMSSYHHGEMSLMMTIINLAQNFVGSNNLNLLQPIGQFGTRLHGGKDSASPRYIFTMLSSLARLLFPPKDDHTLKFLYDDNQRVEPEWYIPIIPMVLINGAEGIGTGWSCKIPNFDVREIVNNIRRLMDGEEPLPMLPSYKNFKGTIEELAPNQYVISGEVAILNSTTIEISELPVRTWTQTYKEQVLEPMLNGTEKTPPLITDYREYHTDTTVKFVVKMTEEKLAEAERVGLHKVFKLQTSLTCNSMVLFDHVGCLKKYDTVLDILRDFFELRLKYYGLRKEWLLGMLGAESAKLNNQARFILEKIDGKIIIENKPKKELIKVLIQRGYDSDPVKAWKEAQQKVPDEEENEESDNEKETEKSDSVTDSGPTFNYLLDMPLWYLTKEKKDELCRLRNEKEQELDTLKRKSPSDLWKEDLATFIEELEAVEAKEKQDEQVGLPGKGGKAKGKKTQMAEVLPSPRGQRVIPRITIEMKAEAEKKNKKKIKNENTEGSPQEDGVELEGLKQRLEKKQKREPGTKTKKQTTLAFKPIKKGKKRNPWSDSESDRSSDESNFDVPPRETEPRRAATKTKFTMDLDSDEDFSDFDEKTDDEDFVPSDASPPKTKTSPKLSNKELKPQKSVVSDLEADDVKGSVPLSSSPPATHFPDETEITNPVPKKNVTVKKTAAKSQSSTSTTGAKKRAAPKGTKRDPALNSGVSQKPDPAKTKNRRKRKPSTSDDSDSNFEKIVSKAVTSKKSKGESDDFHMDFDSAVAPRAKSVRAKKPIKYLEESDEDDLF

[4] = biological target: DNA topoisomerase 2-alpha (Homo sapiens) (UniProt P11388); assay: Inhibition of human recombinant topoisomerase 2alpha assessed as relaxation of supercoiled plasmid DNA pBR322 at 100 uM after 30 mins by ethidium bromide staining based agarose gel electrophoresis
Method in brief: (§2)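 Human topo IIα (1 unit) and 100 ng supercoiled pBR322 incubated 30 min at 37 °C in 10 mM Tris-HCl pH 7.9, 50 mM NaCl, 5 mM MgCl2, 1 mM EDTA, 1 mM ATP, 15 µg/mL BSA. Stopped with 7 mM EDTA; 0.8% agarose in TAE, ethidium bromide stain, UV quantitation as % relaxation inhibition.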

[5] = tested on: T47D; assay: Antiproliferative activity against human T47D cells after 72 hrs by CCK8 assay; type: functional, cell-based; method in brief: as §1
[6] = tested on: HCT-15; assay: Inhibition of human recombinant topoisomerase mediated DNA relaxation in human HCT15 nuclear lysate at 50 uM preincubated for 24 hrs followed by addition of pBR322 plasmid measured after 30 mins by ethidium bromide staining based agarose gel electrophoresis
Method in brief: (§3)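 HCT15 cells treated 24 h with compound, harvested, nuclear lysates prepared and protein measured by Bradford. 100 µg nuclear protein plus 100 ng pBR322 in buffer with Tris-Cl pH 7.5, MgCl2, ATP, EDTA, DTT, KCl, BSA, 30 min at 37 °C. Analyzed on 0.9% agarose with ethidium bromide; lysate-free plasmid control.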

[7] = biological target: DNA topoisomerase 2-alpha (Homo sapiens) (UniProt P11388); details: 100 uM
[8] = biological target: DNA topoisomerase 2-alpha (Homo sapiens) (UniProt P11388); assay: Inhibition of human recombinant topoisomerase 2alpha assessed as relaxation of supercoiled plasmid DNA pBR322 at 20 uM after 30 mins by ethidium bromide staining based agarose gel electrophoresis; method in brief: as §2
[9] = biological target: T1, DNA topoisomerase 1 (Homo sapiens) (UniProt P11387); assay: Inhibition of human recombinant topoisomerase 1 assessed as relaxation of supercoiled plasmid DNA pBR322 at 100 uM after 30 mins by ethidium bromide staining based agarose gel electrophoresis
T1 sequence (whole entry): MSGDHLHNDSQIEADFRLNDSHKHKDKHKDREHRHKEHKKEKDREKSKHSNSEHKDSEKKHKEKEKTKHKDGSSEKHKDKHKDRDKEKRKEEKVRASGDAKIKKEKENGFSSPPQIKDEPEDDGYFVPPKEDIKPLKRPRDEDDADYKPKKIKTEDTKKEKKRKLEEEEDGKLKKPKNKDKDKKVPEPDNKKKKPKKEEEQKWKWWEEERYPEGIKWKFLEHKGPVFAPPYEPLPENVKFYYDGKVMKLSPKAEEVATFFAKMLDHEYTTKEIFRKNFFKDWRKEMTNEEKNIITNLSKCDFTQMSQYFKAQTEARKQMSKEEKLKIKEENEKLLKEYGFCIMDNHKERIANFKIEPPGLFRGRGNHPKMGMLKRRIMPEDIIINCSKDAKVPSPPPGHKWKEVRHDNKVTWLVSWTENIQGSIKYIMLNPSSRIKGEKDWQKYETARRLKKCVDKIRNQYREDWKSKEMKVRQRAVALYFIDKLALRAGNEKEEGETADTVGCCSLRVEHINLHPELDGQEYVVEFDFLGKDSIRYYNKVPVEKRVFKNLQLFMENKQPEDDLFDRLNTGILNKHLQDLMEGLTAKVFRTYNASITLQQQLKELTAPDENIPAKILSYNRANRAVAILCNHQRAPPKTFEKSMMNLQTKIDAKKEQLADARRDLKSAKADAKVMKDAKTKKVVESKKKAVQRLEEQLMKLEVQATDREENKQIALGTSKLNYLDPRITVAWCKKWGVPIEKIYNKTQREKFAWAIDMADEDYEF
Method in brief: (§4)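 Recombinant human topo I (1 unit) with 100 ng supercoiled pBR322, 30 min at 37 °C in 10 mM Tris-HCl pH 7.9, 150 mM NaCl, 0.1% BSA, 1 mM spermidine, 5% glycerol. Stopped with sarcosyl buffer; 0.8% agarose, 60 V 1 h in TAE, ethidium bromide stain 30 min, UV densitometry of relaxation as % inhibition.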

[10] = biological target: T1, DNA topoisomerase 1 (Homo sapiens); assay: Inhibition of human recombinant topoisomerase 1 assessed as relaxation of supercoiled plasmid DNA pBR322 at 20 uM after 30 mins by ethidium bromide staining based agarose gel electrophoresis; method in brief: as §4
[11] = biological target: DNA topoisomerase 2-alpha (Homo sapiens) (UniProt P11388); assay: Competitive inhibition of human recombinant topoisomerase 2alpha at 5 to 250 uM using supercoiled plasmid pBR322 as substrate after 30 mins by ethidium bromide staining based agarose gel electrophoresis in presence of ATP
[12] = tested on: HCT-15; assay: Inhibition of human recombinant topoisomerase mediated DNA relaxation in human HCT15 nuclear lysate at 100 uM preincubated for 24 hrs followed by addition of pBR322 plasmid measured after 30 mins by ethidium bromide staining based agarose gel electrophoresis; method in brief: as §3
[13] = biological target: DNA topoisomerase 2-alpha (Homo sapiens) (UniProt P11388); assay: Activity at human recombinant topoisomerase 2alpha using supercoiled plasmid pBR322 as substrate assessed as stabilization of enzyme-DNA cleavage upto 300 uM after 20 mins by ethidium bromide staining based agarose gel electrophoresis
Method in brief: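 Cleavage complex: 125 ng supercoiled pBR322 preincubated 10 min with 3 units human topo IIα, then compound added, 20 min at 37 °C in 10 µL. Stopped with SDS, proteinase K digestion 30 min at 45 °C, heated 2 min at 70 °C. Run on 0.8% agarose with 0.5 µg/mL ethidium bromide in TAE; linear DNA band quantified by UV imaging.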

Row | inhibition [3] | inhibition [4] | pIC50 [5] | inhibition [6] | inhibition [7] | inhibition [8] | inhibition [9] | inhibition [10] | inhibition [11] | inhibition [12] | Activity [13] | SMILES | pIC50 [1] | pIC50 [2]
1 |  | 76% | 5.10 |  |  | 0% | 0% |  |  |  |  | O=C(c1ccncc1)N1N=C(c2ccc(Cl)cc2)CC1c1ccco1 (configuration not stated) | 5.19 | 5.51
2 |  | 93.1% | < 4.30 |  |  | 1.3% | 96.8% | 4% |  |  |  | O=C(c1ccco1)N1N=C(c2ccc(Cl)cc2)CC1c1ccco1 (configuration not stated) | < 4.30 | < 4.30
3 |  | 94.1% | 5.12 |  |  | 0% | 0% |  |  |  |  | COc1ccc(C2=NN(C(=O)c3ccco3)C(c3ccco3)C2)cc1 (configuration not stated) | < 4.30 | 5.37
4 |  | 91.6% | 4.56 |  |  | 0% | 0% |  |  |  |  | COc1ccc(C2CC(c3ccccc3)=NN2C(=O)c2ccco2)cc1 (configuration not stated) | < 4.30 | 5.41
5 |  | 92.5% | < 4.30 |  |  | 0% | 0% |  |  |  |  | COc1ccc(C2CC(c3ccccc3)=NN2C(=O)c2ccncc2)cc1 (configuration not stated) | < 4.30 | 4.98
6 |  | 92.8% | < 4.30 |  |  | 0% | 0% |  |  |  |  | COc1ccccc1C1=NN(C(=O)c2ccncc2)C(c2ccc([N+](=O)[O-])cc2)C1 (configuration not stated) | 5.14 | 5.59
7 | Dose-dependent effect | 89.7% | 5.18 | 78% |  | 0% | 0% |  | Active | 85.4% | inactive | COc1ccc(C2CC(c3ccc(Cl)cc3)=NN2C(=O)c2nc3ccccc3s2)cc1 (configuration not stated) | 5.14 | 5.39

Further lines, the molecule ahead of its results:

Row | SMILES | inhibition [3] | inhibition [4] | pIC50 [5] | inhibition [6] | inhibition [7] | inhibition [8] | inhibition [9] | inhibition [10] | inhibition [11] | inhibition [12] | Activity [13] | pIC50 [1] | pIC50 [2]
8 | COc1cc([C@@H]2c3cc4c(cc3[C@@H](O[C@@H]3O[C@@H]5CO[C@@H](C)O[C@H]5[C@H](O)[C@H]3O)[C@H]3COC(=O)[C@H]23)OCO4)cc(OC)c1O [ETOPOSIDE] | Dose-dependent effect | 95.9% | 5.19 | 36% | inactive |  |  |  |  |  |  | 5.18 | 5.16
9 | COc1cccc2c1C(=O)c1c(O)c3c(c(O)c1C2=O)C[C@@](O)(C(=O)CO)C[C@@H]3O[C@H]1C[C@H](N)[C@H](O)[C@H](C)O1 [DOXORUBICIN HYDROCHLORIDE] |  |  |  |  |  |  |  |  |  |  |  | 5.49 | 4.64
10 | COc1ccc(C2CC(c3ccccc3)=NN2C(=O)c2nc3ccccc3s2)cc1 (configuration not stated) |  | 91.2% | < 4.30 |  |  | 0% | 0% |  |  |  |  | 5.20 | 5.72
11 | COc1ccccc1C1=NN(C(=O)c2ccc([N+](=O)[O-])o2)C(c2ccc([N+](=O)[O-])cc2)C1 (configuration not stated) |  | 92.6% | < 4.30 |  |  | 2.9% | 0% |  |  |  |  | < 4.30 | < 4.30
12 | CC[C@@]1(O)C(=O)OCc2c1cc1n(c2=O)Cc2cc3ccccc3nc2-1 [CAMPTOTHECIN] |  |  | 5.39 |  |  |  |  |  |  |  |  | 5.15 | 5.15
